# ChEMBL document CHEMBL4052700, “Synthesis and biological evaluation of JL-A7 derivatives as potent ABCB1 inhibitors” (Bioorg Med Chem, 2017)
# pIC50: −log10 of the molar value. Counter-ions that a name gives are not always drawn.
# Tests used:
# Type in all cases: cell-based
# [1] = biological target: T1, ATP-dependent translocase ABCB1 (Homo sapiens, UniProt P08183); assay: Inhibition of ABCB1 in human K562/A02 cells assessed as increase in doxorubicin accumulation after 90 mins by rhodamine123 staining based flow cytometric analysis; settings: 1.5 h
# [2] = biological target: T1, ATP-dependent translocase ABCB1; assay: Inhibition of ABCB1 in human K562/A02 cells assessed as increase in adriamycin accumulation at 0.5 to 2.5 uM pretreated for 60 mins followed by ADR addition after 90 mins by fluorescence spectrophotometric method; settings: 1.5 h
# Outline: (§1)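 ADM was then added at 20 µM for 90 min. Cells were washed three times with PBS at 4 °C. Retained intracellular ADM mean fluorescence intensity was read by fluorescence spectrophotometer. Three independent experiments, mean ± SD.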
# K562 = assay: Cytotoxicity against human K562 cells after 48 hrs by MTT assay; settings: K562, 48 h
# Outline: (§2)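 K562 (parental) and K562/A02 (ADM-resistant, ABCB1-overexpressing) cells, 1×10^4/well, grown 24 h. A graded dose of compound in medium was added, then 48 h at 37 °C under 5% CO2. MTT was added for 4 h at 37 °C and absorbance read at 570 nm. IC50 was taken from dose–response curves.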
# K562/A02 = assay: Cytotoxicity against human K562/A02 cells after 48 hrs by MTT assay; settings: K562/A02, 48 h; outline: as §2
# [3] = biological target: T1, ATP-dependent translocase ABCB1; assay: Inhibition of ABCB1 in human K562/A02 cells assessed as potentiation of adriamycin-induced cytotoxicity by measuring reduction in ADR IC50 at 5 uM measured after 48 hrs by MTT assay relative to ADR alone
# Outline: (§3)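 K562/A02 cells in RPMI 1640 with 10% FBS, 1×10^4/well, grown 24 h. Graded ADM was given with the modulator (0.025–5.0 µM), 48 h at 37 °C, 5% CO2. MTT 4 h, A570. ADM IC50 came from dose–response curves. RF = ADM IC50 without modulator / IC50 with modulator. Triplicates, three independent runs, mean ± SD.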
# [4] = biological target: T1, ATP-dependent translocase ABCB1; assay: Inhibition of ABCB1 in human K562/A02 cells assessed as potentiation of adriamycin-induced cytotoxicity by measuring ADR IC50 treated for 48 hrs followed by compound washout measured after 24 hrs by MTT assay relative to ADR alone
# Outline: (§4)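 Duration of reversal in K562/A02 cells. After modulator exposure, cells were tested without washout or after modulator removal followed by 0, 6, 12 or 24 h in drug-free medium. ADM IC50 was then found by MTT. RF = IC50 without modulator / IC50 with modulator. Two to three experiments, mean ± SD.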
# [5] = biological target: T1, ATP-dependent translocase ABCB1; assay: Inhibition of ABCB1 in human K562/A02 cells assessed as potentiation of adriamycin-induced cytotoxicity by measuring ADR IC50 treated for 48 hrs followed by compound washout measured after 12 hrs by MTT assay relative to ADR alone; outline: as §4
# [6] = biological target: T1, ATP-dependent translocase ABCB1; assay: Inhibition of ABCB1 in human K562/A02 cells assessed as potentiation of adriamycin-induced cytotoxicity by measuring ADR IC50 treated for 48 hrs followed by compound washout measured immediately by MTT assay relative to ADR alone; outline: as §4
# [7] = biological target: T1, ATP-dependent translocase ABCB1; assay: Inhibition of ABCB1 in human K562/A02 cells assessed as potentiation of adriamycin-induced cytotoxicity by measuring reduction in ADR IC50 measured after 48 hrs by MTT assay relative to ADR alone; outline: as §3
# [8] = biological target: T1, ATP-dependent translocase ABCB1; assay: Inhibition of ABCB1 in human K562/A02 cells assessed as potentiation of adriamycin-induced cytotoxicity by measuring ADR IC50 treated for 48 hrs followed by compound washout measured after 6 hrs by MTT assay relative to ADR alone; outline: as §4
# [9] = biological target: T1, ATP-dependent translocase ABCB1; assay: Potency index, ratio of compound effect to verapamil effect for inhibition of ABCB1 in human K562/A02 cells assessed as increase in adriamycin accumulation at 5 uM; outline: as §1
# [10] = biological target: T1, ATP-dependent translocase ABCB1; assay: Inhibition of ABCB1 in human K562/A02 cells assessed as potentiation of adriamycin-induced cytotoxicity by measuring reduction in ADR IC50 at 0.5 uM measured after 48 hrs by MTT assay relative to ADR alone; outline: as §3
# [11] = biological target: T1, ATP-dependent translocase ABCB1; assay: Inhibition of ABCB1 in human K562/A02 cells assessed as potentiation of adriamycin-induced cytotoxicity measured after 48 hrs by MTT assay; outline: as §3
# [12] = biological target: T1, ATP-dependent translocase ABCB1; assay: Inhibition of ABCB1 in human K562/A02 cells assessed as potentiation of adriamycin-induced cytotoxicity by measuring reduction in ADR IC50 at 5 uM measured after 48 hrs by MTT assay relative to tariquidar
# [13] = biological target: T1, ATP-dependent translocase ABCB1; assay: Inhibition of ABCB1 in human K562/A02 cells assessed as rhodamine123 efflux after 90 mins by flow cytometric analysis (reference value: 0.0231 +/- 0.0058 /s); settings: 1.5 h
# [14] = biological target: T1, ATP-dependent translocase ABCB1; assay: Inhibition of ABCB1 in human K562/A02 cells assessed as potentiation of adriamycin-induced cytotoxicity by measuring reduction in ADR IC50 at 1 uM measured after 48 hrs by MTT assay relative to ADR alone; outline: as §3
# [15] = biological target: T1, ATP-dependent translocase ABCB1; assay: Inhibition of ABCB1 in human K562/A02 cells assessed as potentiation of adriamycin-induced cytotoxicity by measuring reduction in ADR IC50 at 5 uM measured after 48 hrs by MTT assay relative to verapamil
# [16] = biological target: T1, ATP-dependent translocase ABCB1; assay: Inhibition of ABCB1 in human K562/A02 cells assessed as increase in adriamycin accumulation pretreated for 60 mins followed by ADR addition after 90 mins by fluorescence spectrophotometric method; settings: 1.5 h; outline: as §1
# [17] = biological target: T1, ATP-dependent translocase ABCB1; assay: Inhibition of ABCB1 in human K562/A02 cells assessed as potentiation of adriamycin-induced cytotoxicity by measuring reduction in ADR IC50 at 0.25 uM measured after 48 hrs by MTT assay relative to ADR alone; outline: as §3
# [18] = biological target: T1, ATP-dependent translocase ABCB1; assay: Inhibition of ABCB1 in human K562/A02 cells assessed as potentiation of adriamycin-induced cytotoxicity by measuring reduction in ADR IC50 at 0.025 uM measured after 48 hrs by MTT assay relative to ADR alone; outline: as §3
# [19] = biological target: T1, ATP-dependent translocase ABCB1; assay: Inhibition of ABCB1 in human K562/A02 cells assessed as potentiation of adriamycin-induced cytotoxicity by measuring reduction in ADR IC50 at 0.05 uM measured after 48 hrs by MTT assay relative to ADR alone; outline: as §3
# [20] = biological target: T1, ATP-dependent translocase ABCB1; assay: Inhibition of ABCB1 in human K562/A02 cells assessed as potentiation of adriamycin-induced cytotoxicity by measuring reduction in ADR IC50 at 0.1 uM measured after 48 hrs by MTT assay relative to ADR alone; outline: as §3
# [21] = biological target: T1, ATP-dependent translocase ABCB1; assay: Inhibition of ABCB1 in human K562/A02 cells assessed as potentiation of adriamycin-induced cytotoxicity by measuring reduction in ADR IC50 at 5 uM measured after 48 hrs by MTT assay relative to JL-A7
# [22] = biological target: T1, ATP-dependent translocase ABCB1; assay: Inhibition of ABCB1 in human K562/A02 cells assessed as potentiation of adriamycin-induced cytotoxicity by measuring reduction in ADR IC50 at 2.5 uM measured after 48 hrs by MTT assay relative to ADR alone; outline: as §3
# T1 sequence (P08183 whole entry): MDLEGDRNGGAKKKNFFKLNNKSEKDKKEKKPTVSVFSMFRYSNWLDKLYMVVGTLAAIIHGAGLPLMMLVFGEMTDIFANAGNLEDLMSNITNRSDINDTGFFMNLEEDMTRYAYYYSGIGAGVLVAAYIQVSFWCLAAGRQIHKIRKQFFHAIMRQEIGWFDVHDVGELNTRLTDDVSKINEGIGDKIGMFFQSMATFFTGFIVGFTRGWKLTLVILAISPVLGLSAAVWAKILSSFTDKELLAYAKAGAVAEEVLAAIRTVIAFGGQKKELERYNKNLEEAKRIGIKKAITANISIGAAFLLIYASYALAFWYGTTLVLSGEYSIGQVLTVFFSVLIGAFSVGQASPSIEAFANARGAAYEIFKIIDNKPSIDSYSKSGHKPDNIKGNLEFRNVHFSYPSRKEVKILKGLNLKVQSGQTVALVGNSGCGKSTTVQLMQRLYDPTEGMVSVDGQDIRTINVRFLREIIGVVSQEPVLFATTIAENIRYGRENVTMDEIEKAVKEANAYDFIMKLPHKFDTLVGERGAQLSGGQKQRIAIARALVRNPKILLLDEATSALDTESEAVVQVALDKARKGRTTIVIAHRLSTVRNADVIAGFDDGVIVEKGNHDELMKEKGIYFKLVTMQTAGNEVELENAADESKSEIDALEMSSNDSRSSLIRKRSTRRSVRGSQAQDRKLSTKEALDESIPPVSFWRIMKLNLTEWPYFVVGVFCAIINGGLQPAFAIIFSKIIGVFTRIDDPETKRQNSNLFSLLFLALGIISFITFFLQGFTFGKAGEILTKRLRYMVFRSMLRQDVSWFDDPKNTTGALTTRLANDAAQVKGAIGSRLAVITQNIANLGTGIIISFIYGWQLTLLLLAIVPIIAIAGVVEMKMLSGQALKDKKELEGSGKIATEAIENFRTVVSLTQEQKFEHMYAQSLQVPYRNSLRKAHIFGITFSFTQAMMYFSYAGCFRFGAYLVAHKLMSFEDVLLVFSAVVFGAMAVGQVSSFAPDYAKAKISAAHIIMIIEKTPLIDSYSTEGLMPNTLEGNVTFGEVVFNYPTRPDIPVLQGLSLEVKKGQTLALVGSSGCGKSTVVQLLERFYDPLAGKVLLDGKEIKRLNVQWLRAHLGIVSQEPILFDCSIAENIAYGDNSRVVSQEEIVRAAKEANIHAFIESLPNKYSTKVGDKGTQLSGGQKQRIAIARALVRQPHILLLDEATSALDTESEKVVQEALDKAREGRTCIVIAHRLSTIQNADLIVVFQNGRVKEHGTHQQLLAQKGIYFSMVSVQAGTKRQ
smiles,measurement,setting,value
COc1ccc(CCN(C)CCCC(C#N)(c2ccc(OC)c(OC)c2)C(C)C)cc1OC (stereo not drawn),inhibition (INH),[1],Dose-dependent effect
same,inhibition (INH),[2],Active
COc1ccc(NC(=O)c2ccccc2OCc2cn(CCN3CCc4cc(OC)c(OC)cc4C3)nn2)cc1OC,pIC50,K562,< 4.00
same,pIC50,K562/A02,< 4.00
same,fold change (FC),[3],12.4
COc1cc2c(cc1OC)CN(CCn1cc(COc3ccccc3C(=O)Nc3cc(OC)c(OC)c(OC)c3)nn1)CC2,pIC50,K562,< 4.00
same,pIC50,K562/A02,< 4.00
same,fold change (FC),[3],3
COc1cc2c(cc1OC)CN(CCc1ccc(NC(=O)c3cc(OC)c(OC)cc3NC(=O)c3cnc4ccccc4c3)cc1)CC2,fold change (FC),[4],3.55
same,pIC50,K562,4.50
same,pIC50,K562/A02,4.57
same,fold change (FC),[5],6.1
same,fold change (FC),[6],16.86
same,fold change (FC),[7],31.98
same,fold change (FC),[3],49.1
same,fold change (FC),[8],10.37
COc1cc2c(cc1OC)CN(CCn1cc(COc3ccccc3C(=O)Nc3ccccc3)nn1)CC2,pIC50,K562,< 4.00
same,pIC50,K562/A02,< 4.00
same,fold change (FC),[3],3.8
COc1cccc(NC(=O)c2ccccc2OCc2cn(CCN3CCc4cc(OC)c(OC)cc4C3)nn2)c1,pIC50,K562,< 4.00
same,pIC50,K562/A02,< 4.00
same,fold change (FC),[3],5.6 to 11.1
COc1cc2c(cc1OC)CN(CCn1cc(COc3ccccc3C(=O)Nc3cccc([N+](=O)[O-])c3)nn1)CC2,pIC50,K562,< 4.00
same,pIC50,K562/A02,< 4.00
same,fold change (FC),[3],3.5
COc1cc2c(cc1OC)CN(CCn1cc(COc3ccccc3C(=O)Nc3ccccc3C)nn1)CC2,pIC50,K562,< 4.00
same,pIC50,K562/A02,< 4.00
same,fold change (FC),[3],4.4
COc1cc2c(cc1OC)CN(CCn1cc(COc3ccccc3C(=O)Nc3ccc(OC(F)(F)F)cc3)nn1)CC2,pIC50,K562,< 4.00
same,pIC50,K562/A02,< 4.00
same,fold change (FC),[3],21.4
COc1cc2c(cc1OC)CN(CCn1cc(COc3ccccc3C(=O)Nc3cccc(Cl)c3)nn1)CC2,pIC50,K562,4.06
same,pIC50,K562/A02,< 4.00
same,fold change (FC),[3],4.3
COc1cc2c(cc1OC)CN(CCn1cc(COc3ccccc3C(=O)Nc3ccc(C(C)(C)C)cc3)nn1)CC2,fold change (FC),[4],2.96
same,Ratio,[9],1.4
same,pIC50,K562,< 4.00
same,pIC50,K562/A02,< 4.00
same,fold change (FC),[10],3.9
same,inhibition (INH),[11],Dose-dependent effect
same,fold change (FC),[12],<= 31.4
same,K,[13],0.0067 s⁻¹
same,fold change (FC),[14],7.5
same,fold change (FC),[15],<= 31.4
same,fold change (FC),[5],4.93
same,inhibition (INH),[16],Dose-dependent effect
same,inhibition (INH),[1],Dose-dependent effect
same,fold change (FC),[17],2.4
same,fold change (FC),[6],11.83
same,fold change (FC),[18],1.4
same,fold change (FC),[7],40.34
same,fold change (FC),[3],33.5
same,inhibition (INH),[2],Active
same,fold change (FC),[8],8.16
same,fold change (FC),[19],1.4
same,fold change (FC),[20],1.6
same,fold change (FC),[21],<= 31.4
same,fold change (FC),[22],13.5
COc1cc2c(cc1OC)CN(CCn1cc(COc3ccccc3C(=O)Nc3ccc(Cl)cc3)nn1)CC2,pIC50,K562,< 4.00
same,pIC50,K562/A02,< 4.00
same,fold change (FC),[3],14
COc1cc2c(cc1OC)CN(CCn1cc(COc3ccccc3C(=O)Nc3ccc(C)cc3)nn1)CC2,pIC50,K562,< 4.00
same,pIC50,K562/A02,< 4.00
same,fold change (FC),[3],12.6
COc1cc2c(cc1OC)CN(CCn1cc(COc3ccccc3C(=O)Nc3ccccc3[N+](=O)[O-])nn1)CC2,pIC50,K562,< 4.00
same,pIC50,K562/A02,< 4.00
same,fold change (FC),[3],3.6
COc1cc2c(cc1OC)CN(CCn1cc(COc3ccccc3NC(=O)c3ccc(C(C)(C)C)cc3)nn1)CC2,pIC50,K562,< 4.00
same,pIC50,K562/A02,< 4.00
same,fold change (FC),[3],28.2
CCCCc1ccc(NC(=O)c2ccccc2OCc2cn(CCN3CCc4cc(OC)c(OC)cc4C3)nn2)cc1,pIC50,K562,< 4.00
same,pIC50,K562/A02,< 4.00
same,fold change (FC),[3],15.5
COc1cc2c(cc1OC)CN(CCn1cc(COc3ccccc3C(=O)Nc3cccc(C)c3)nn1)CC2,pIC50,K562,< 4.00
same,pIC50,K562/A02,< 4.00
same,fold change (FC),[3],8
COc1cc2c(cc1OC)CN(CCn1cc(COc3ccccc3C(=O)Nc3ccc(F)cc3)nn1)CC2,pIC50,K562,< 4.00
same,pIC50,K562/A02,< 4.00
same,fold change (FC),[3],11.7
COc1cc2c(cc1OC)CN(CCn1cc(COc3ccccc3C(=O)Nc3ccc([N+](=O)[O-])cc3)nn1)CC2,pIC50,K562,< 4.00
same,pIC50,K562/A02,< 4.00
same,fold change (FC),[3],4.6
COc1cccc2c1C(=O)c1c(O)c3c(c(O)c1C2=O)C[C@@](O)(C(=O)CO)C[C@@H]3O[C@H]1C[C@H](N)[C@H](O)[C@H](C)O1 [DOXORUBICIN HYDROCHLORIDE],pIC50,K562,5.37
same,pIC50,K562/A02,4.01
same,fold change (FC),[3],1
COc1ccc(NC(=O)c2ccccc2OCc2cn(CCN3CCc4cc(OC)c(OC)cc4C3)nn2)cc1,pIC50,K562,4.10
same,pIC50,K562/A02,< 4.00
same,fold change (FC),[3],11.6
